# What was measured:
# [1] = target: Vascular endothelial growth factor receptor 2 (Homo sapiens) (UniProt P35968); test: Inhibition of human recombinant KDR at 500 nM related to control ULK1
# [2] = target: Ribosomal protein S6 kinase alpha-6 (Homo sapiens) (UniProt Q9UK32); test: Inhibition of human recombinant RSK4 at 500 nM in presence of ATP by radiometric assay relative to control
# [3] = target: Tyrosine-protein kinase FRK (Homo sapiens) (UniProt P42685); test: Inhibition of human recombinant FRK at 500 nM in presence of ATP by radiometric assay relative to control
# [4] = target: Ephrin type-A receptor 7 (Homo sapiens) (UniProt Q15375); test: Inhibition of human recombinant EphA7 at 500 nM in presence of ATP by radiometric assay relative to control
# [5] = target: Mitogen-activated protein kinase kinase kinase 20 (Homo sapiens) (UniProt Q9NYL2); test: Inhibition of human recombinant ZAK at 15 nM in presence of ATP by radiometric assay relative to control
# [6] = target: Serine/threonine-protein kinase PAK 6 (Homo sapiens) (UniProt Q9NQU5); test: Inhibition of human recombinant PAK6 at 15 nM in presence of ATP by radiometric assay relative to control
# [7] = target: T1, Tribbles homolog 2 (Homo sapiens) (UniProt Q92519); test: Inhibition of human recombinant Trb2 at 15 nM related to control ULK1
# T1 sequence (whole entry): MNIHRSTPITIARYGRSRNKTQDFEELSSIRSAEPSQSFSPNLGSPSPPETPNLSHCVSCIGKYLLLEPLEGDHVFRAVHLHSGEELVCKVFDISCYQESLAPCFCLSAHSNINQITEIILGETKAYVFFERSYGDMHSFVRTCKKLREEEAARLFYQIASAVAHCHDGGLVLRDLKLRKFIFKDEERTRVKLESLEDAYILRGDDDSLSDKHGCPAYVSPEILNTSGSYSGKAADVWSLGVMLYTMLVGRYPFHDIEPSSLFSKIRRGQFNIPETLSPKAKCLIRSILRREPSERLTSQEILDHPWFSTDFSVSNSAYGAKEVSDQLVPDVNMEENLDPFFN
# [8] = target: Insulin receptor (Homo sapiens) (UniProt P06213); test: Inhibition of human recombinant INSR at 15 nM in presence of ATP by radiometric assay relative to control
# [9] = target: MAP/microtubule affinity-regulating kinase 3 (Homo sapiens) (UniProt P27448); test: Inhibition of human recombinant MARK3 at 15 nM related to control ULK1
# [10] = target: Death-associated protein kinase 1 (Homo sapiens) (UniProt P53355); test: Inhibition of human recombinant DAPK1 at 15 nM in presence of ATP by radiometric assay relative to control
# [11] = target: Serine/threonine-protein kinase SBK1 (Homo sapiens) (UniProt Q52WX2); test: Inhibition of human recombinant SBK1 at 15 nM related to control ULK1
# [12] = target: Dual specificity protein kinase CLK4 (Homo sapiens) (UniProt Q9HAZ1); test: Inhibition of human recombinant CLK4 at 40 nM in presence of ATP by radiometric assay relative to control
# [13] = target: T2, Serine/threonine-protein kinase 3 (Homo sapiens) (UniProt Q13188); test: Inhibition of human recombinant MST2 at 40 nM in presence of ATP by radiometric assay relative to control
# T2 sequence (whole entry): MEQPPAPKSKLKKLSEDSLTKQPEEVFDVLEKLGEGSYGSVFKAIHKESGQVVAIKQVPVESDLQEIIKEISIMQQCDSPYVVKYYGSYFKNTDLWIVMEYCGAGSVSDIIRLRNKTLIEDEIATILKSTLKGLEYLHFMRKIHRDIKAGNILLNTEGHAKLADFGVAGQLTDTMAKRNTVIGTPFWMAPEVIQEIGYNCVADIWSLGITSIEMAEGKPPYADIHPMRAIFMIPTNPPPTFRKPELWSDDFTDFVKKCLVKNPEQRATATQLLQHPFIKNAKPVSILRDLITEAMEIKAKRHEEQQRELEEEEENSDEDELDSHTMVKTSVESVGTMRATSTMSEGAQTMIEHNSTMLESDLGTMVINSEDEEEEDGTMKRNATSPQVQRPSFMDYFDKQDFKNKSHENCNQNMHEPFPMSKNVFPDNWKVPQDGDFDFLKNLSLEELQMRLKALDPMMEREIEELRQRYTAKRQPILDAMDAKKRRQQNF
# [14] = target: Proto-oncogene tyrosine-protein kinase ROS (Homo sapiens) (UniProt P08922); test: Inhibition of human recombinant ROS at 40 nM in presence of ATP by radiometric assay relative to control
# [15] = target: Casein kinase II subunit alpha (Homo sapiens) (UniProt P68400); test: Inhibition of human recombinant CK2a1 at 40 nM in presence of ATP by radiometric assay relative to control
# [16] = target: T3, Aurora kinase C (Homo sapiens) (UniProt Q9UQB9); test: Inhibition of human recombinant AurC at 40 nM in presence of ATP by radiometric assay relative to control
# T3 sequence (whole entry): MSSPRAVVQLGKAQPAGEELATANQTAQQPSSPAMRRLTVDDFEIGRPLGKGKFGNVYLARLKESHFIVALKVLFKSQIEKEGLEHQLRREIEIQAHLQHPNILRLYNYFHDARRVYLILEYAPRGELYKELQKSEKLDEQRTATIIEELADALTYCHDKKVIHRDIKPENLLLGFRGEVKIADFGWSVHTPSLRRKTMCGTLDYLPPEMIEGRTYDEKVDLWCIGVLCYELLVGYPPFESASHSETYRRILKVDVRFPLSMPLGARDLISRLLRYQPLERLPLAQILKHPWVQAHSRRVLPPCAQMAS
# Procedure, shortened: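 Part of a radiometric in vitro activity panel of 327 recombinant human kinases. Each kinase was tested in duplicate at one inhibitor concentration. Activity remaining was expressed as a percentage of the vehicle control, and percent inhibition was taken as 100 minus that value.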
# Proto-oncogene tyrosine-protein kinase ROS (Homo sapiens), sequence (P08922 whole entry): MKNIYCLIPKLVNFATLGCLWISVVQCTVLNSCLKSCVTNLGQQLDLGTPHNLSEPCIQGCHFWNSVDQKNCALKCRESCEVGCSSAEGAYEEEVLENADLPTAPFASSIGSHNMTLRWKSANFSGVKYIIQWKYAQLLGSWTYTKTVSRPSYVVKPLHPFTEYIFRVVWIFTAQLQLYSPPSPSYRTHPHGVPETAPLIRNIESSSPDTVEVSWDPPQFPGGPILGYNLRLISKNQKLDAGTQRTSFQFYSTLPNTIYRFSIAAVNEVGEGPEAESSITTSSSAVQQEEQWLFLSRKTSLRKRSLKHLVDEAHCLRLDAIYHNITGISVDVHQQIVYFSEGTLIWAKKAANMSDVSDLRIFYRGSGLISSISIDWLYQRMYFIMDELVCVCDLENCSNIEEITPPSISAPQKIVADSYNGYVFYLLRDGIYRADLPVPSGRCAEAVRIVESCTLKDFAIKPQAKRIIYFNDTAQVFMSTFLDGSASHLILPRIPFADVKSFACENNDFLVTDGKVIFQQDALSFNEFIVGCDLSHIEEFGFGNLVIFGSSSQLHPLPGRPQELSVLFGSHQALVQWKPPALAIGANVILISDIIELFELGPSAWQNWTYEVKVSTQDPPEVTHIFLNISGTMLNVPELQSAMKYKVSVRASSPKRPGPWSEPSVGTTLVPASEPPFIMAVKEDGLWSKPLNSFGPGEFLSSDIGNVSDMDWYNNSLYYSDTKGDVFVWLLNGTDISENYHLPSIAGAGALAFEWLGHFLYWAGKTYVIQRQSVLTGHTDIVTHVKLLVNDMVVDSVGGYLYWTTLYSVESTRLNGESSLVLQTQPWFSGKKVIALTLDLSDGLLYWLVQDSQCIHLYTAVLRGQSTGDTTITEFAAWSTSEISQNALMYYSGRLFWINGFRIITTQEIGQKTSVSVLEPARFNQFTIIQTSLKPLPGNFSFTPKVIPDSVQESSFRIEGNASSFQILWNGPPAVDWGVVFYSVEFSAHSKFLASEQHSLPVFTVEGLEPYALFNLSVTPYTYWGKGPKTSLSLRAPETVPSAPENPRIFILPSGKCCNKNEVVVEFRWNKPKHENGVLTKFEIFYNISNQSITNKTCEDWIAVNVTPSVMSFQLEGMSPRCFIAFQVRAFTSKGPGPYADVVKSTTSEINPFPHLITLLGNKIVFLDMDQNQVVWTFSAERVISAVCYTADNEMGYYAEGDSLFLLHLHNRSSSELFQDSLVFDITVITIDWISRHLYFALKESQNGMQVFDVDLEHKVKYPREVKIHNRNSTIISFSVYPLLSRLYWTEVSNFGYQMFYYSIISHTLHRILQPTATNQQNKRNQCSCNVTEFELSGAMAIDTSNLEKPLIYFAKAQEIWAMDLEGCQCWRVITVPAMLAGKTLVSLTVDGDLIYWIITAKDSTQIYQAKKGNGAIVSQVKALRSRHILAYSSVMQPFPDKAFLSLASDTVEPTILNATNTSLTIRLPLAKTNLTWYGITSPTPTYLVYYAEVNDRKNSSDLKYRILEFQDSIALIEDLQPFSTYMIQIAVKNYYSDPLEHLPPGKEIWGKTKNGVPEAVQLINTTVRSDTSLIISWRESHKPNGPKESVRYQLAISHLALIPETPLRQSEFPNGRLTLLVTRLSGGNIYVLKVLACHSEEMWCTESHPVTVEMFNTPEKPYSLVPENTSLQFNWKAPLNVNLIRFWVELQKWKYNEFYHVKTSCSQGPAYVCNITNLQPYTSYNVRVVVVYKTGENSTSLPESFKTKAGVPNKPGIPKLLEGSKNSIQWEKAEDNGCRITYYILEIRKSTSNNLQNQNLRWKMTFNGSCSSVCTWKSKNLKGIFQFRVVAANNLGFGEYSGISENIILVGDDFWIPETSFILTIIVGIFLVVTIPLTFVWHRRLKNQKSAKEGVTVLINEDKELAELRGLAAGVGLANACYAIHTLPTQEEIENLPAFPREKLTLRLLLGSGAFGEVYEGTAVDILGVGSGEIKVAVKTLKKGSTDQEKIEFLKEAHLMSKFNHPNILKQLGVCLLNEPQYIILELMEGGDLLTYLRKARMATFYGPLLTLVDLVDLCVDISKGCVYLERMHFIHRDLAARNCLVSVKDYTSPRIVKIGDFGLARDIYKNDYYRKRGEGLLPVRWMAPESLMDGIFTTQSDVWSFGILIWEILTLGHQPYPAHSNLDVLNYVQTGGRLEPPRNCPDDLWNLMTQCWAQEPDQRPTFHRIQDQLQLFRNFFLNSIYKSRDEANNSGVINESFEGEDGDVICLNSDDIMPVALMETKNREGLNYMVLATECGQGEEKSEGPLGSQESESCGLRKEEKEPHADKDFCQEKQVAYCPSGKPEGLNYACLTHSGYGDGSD
# Tyrosine-protein kinase FRK (Homo sapiens), sequence (P42685 whole entry): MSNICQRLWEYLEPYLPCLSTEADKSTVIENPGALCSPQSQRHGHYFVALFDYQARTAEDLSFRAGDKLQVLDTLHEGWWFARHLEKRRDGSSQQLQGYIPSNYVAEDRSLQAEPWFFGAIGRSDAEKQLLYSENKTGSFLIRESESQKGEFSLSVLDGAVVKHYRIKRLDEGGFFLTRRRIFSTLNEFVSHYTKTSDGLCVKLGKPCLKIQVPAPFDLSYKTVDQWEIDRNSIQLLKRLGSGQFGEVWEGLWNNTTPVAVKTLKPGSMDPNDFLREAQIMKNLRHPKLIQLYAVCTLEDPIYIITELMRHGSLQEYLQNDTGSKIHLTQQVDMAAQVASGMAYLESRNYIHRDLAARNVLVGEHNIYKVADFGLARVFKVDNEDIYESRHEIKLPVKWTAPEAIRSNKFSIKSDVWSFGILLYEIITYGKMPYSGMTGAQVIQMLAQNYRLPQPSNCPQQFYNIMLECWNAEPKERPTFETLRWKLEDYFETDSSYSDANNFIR
# Ephrin type-A receptor 7 (Homo sapiens), sequence (Q15375 28-998 limits assumed): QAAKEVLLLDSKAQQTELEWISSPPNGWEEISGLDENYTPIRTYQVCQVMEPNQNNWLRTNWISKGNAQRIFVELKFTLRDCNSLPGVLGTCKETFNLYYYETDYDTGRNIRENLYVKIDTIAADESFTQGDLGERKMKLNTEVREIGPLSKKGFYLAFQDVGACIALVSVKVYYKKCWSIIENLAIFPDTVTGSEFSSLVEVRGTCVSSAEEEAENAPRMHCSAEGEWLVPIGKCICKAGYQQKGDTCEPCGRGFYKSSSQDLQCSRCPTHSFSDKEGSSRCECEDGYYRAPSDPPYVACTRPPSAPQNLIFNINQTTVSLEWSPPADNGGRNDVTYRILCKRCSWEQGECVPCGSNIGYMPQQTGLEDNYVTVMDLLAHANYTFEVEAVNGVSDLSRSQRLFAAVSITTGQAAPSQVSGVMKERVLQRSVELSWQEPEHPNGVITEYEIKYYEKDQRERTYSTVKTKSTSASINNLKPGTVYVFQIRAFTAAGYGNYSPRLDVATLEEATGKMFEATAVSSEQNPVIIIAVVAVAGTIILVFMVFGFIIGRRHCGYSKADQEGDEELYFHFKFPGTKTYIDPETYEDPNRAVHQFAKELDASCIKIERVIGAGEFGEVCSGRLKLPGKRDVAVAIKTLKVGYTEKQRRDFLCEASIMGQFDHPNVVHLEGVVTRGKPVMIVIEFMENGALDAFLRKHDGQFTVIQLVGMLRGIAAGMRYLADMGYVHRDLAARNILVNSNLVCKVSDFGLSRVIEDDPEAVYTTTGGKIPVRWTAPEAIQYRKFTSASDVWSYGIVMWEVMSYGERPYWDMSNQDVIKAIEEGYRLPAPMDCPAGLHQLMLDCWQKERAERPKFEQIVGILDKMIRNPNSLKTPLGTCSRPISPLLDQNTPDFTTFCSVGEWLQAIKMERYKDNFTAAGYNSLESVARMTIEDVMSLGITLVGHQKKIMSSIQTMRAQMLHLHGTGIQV
# Serine/threonine-protein kinase PAK 6 (Homo sapiens), sequence (Q9NQU5 whole entry, looked up): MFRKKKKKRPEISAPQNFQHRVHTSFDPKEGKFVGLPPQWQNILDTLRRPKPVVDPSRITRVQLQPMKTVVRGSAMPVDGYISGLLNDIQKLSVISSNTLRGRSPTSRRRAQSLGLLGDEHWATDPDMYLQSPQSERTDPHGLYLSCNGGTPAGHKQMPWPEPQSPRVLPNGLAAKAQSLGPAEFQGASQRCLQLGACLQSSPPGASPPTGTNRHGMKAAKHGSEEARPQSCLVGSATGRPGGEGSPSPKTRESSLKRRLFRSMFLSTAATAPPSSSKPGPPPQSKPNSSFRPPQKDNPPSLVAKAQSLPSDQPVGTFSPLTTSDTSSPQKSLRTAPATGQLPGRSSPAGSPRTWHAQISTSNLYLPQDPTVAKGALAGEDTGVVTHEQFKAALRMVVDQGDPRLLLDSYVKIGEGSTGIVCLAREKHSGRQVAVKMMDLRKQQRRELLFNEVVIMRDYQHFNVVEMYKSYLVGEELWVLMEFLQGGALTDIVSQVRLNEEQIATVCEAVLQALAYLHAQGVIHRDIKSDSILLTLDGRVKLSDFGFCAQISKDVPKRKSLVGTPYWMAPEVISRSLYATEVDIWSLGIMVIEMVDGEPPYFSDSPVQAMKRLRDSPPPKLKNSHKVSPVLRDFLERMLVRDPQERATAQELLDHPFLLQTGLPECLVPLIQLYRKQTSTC
# Casein kinase II subunit alpha (Homo sapiens), sequence (P68400 whole entry, looked up): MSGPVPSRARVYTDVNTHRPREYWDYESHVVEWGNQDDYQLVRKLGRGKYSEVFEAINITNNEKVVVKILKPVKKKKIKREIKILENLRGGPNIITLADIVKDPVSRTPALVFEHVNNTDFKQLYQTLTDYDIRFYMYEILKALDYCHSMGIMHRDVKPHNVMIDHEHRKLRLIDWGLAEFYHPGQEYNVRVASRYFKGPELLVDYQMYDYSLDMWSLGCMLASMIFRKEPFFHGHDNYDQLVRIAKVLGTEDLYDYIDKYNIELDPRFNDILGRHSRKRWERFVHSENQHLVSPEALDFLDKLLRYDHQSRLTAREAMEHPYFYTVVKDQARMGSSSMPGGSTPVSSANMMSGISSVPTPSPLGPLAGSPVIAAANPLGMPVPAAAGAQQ
smiles,measurement,setting,value
CNC(=O)c1ccccc1Oc1nc(Nc2cc(OC)c(OC)c(OC)c2)ncc1Br,fold change (FC),[1],0
same,inhibition,[2],33%
same,inhibition,[3],9%
same,inhibition,[4],0%
CC(C)[C@H](NC(=O)c1cc(-c2cnn3cc(-c4ccc(OCCN5CCCCC5)cc4)cnc23)cs1)C(F)(F)F,inhibition,[5],26%
same,inhibition,[6],0%
same,fold change (FC),[7],0.41
same,inhibition,[8],0%
same,fold change (FC),[9],0.72
same,inhibition,[10],4%
same,fold change (FC),[11],0.06
O=C(N[C@@H](C1CC1)C(F)(F)F)c1cc(-c2cnn3cc(-c4ccc(F)cc4)cnc23)cs1,inhibition,[12],52%
same,inhibition,[13],0%
same,inhibition,[14],0%
same,inhibition,[15],7%
same,inhibition,[16],0%

# — ChEMBL document CHEMBL5653631, “A Potent and Selective ULK1 Inhibitor Suppresses Autophagy and Sensitizes Cancer Cells to Nutrient Stress” (iScience, 2018)
